SMILES strings stand for the structures. Changes are numbered by the printed parent chain. Like-named read-outs stand apart in the source and are kept apart here.

In experiment [1] the target is T1, rP2X2-3T receptors (Rattus norvegicus, UniProt P49653, C348T/C430T/C9T).
T1 sequence (P49653 1-472 C9T/C348T/C430T): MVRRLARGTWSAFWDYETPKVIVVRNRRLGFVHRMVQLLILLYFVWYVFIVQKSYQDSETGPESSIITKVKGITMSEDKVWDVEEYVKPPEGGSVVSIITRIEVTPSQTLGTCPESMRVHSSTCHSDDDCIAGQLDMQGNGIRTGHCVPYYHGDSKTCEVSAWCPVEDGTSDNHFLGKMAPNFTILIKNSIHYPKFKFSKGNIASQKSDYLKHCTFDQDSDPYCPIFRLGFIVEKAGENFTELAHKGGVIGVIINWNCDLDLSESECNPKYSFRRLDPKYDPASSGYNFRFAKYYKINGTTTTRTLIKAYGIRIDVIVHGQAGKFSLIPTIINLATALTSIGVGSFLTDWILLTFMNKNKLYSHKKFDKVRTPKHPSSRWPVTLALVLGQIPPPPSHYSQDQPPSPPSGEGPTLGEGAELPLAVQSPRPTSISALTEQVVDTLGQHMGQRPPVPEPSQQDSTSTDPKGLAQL
Briefly: Single channel outside-out patch-clamp recordings, HEK-293 cells. The following applies: agonist 1 µM, mean ± SEM. Format: cell-based. The gist of the method: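 HEK-293 cells were co-transfected by calcium phosphate with rP2X2-3T DNA plus GFP DNA to mark transfected cells, then recorded within 24 h. Outside-out patches were held at −120 mV. Pipette contained 147 NaF, 10 EGTA and 10 HEPES (mM, pH 7.3). Agonist at 1, 10 or 100 µM in extracellular saline (pH 7.3) was applied by fast perfusion for 10 s per 12-s sweep, at 1-min intervals. Amplitudes came from Gaussian fits to all-points histograms, with 2–5 sweeps averaged per patch.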
On the technique in general: In patch-clamp work, channel activity is measured electrically.

The target of experiment [2] is T2, rP2X2 Lys69Arg (Rattus norvegicus, UniProt P49653, K69R).
T2 sequence (P49653 1-472 K69R): T1 sequence (P49653 1-472 C9T/C348T/C430T) with T9C, K69R, T348C, T430C
Briefly: Two-electrode voltage clamp, oocytes expressing rP2X2 Lys69Arg. The experiment is classed as cell-based. On the technique in general: In two-electrode clamp one electrode senses voltage and the other passes current.

Usually EC50 stands for the concentration that produces a half-maximal response. Low values mean a more potent agent, high ones a less potent agent. For `Nc1ncnc2c1ncn2[C@@H]1O[C@H](COP(=O)(O)OP(=O)(O)OP(=O)(O)O)[C@@H](O)[C@H]1O` [ATP, Adenosine 5′-triphosphate], the “SDopen (SD of the open state amplitude)” value in experiment [1] was determined as 1.02 ± 0.1. Besides, the EC50 is more than 5 mM in experiment [2] and 6 mM in experiment [2] (mean ± SEM).

The values are drawn from PMC6605687 (The Journal of General Physiology, 2019).
